Test results reported in ChEMBL document CHEMBL4265954, “Discovery of potent liver-selective stearoyl-CoA desaturase-1 (SCD1) inhibitors, thiazole-4-acetic acid derivatives, for the treatment of diabetes, hepatic steatosis, and obesity” (Eur J Med Chem, 2018).

Assays:
[1] = molecular target: T1, Stearoyl-CoA desaturase (Homo sapiens, UniProt O00767); assay: Inhibition of recombinant human SCD1 expressed in baculovirus expression system assessed as reduction in [3H]H2O production using stearoyl [9,10-3H]CoA as substrate in presence of NADH incubated for 30 mins by scintillation counting method
T1 sequence (O00767 whole entry): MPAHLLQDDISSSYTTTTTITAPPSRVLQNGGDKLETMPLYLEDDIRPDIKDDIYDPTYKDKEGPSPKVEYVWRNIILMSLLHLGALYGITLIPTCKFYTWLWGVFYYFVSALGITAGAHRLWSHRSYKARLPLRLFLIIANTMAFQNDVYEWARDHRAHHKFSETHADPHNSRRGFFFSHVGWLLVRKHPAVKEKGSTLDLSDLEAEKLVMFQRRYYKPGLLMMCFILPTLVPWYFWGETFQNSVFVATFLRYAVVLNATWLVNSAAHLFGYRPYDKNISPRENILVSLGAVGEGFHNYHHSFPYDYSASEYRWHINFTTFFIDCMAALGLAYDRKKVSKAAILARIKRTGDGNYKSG
How it was run: (§1)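 Desaturation of [9,10-3H]stearoyl-CoA measured as released [3H]H2O. Water was separated from charcoal-adsorbed substrate by filtration and counted by scintillation. Remaining activity = (compound − background)/(control − background). DMSO wells served as control and pre-stopped wells as background. IC50 was interpolated from the two points bracketing 50%.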

[2] = system: Mus musculus; assay: Ex vivo inhibition of SCD1 in C57BL/6J mouse liver assessed as residual activity at 1 mg/kg, po treated for 6 hrs followed by incubation with [14C]stearoyl-CoA substrate for 10 mins by TLC assay relative to control; type: functional
How it was run: (§2)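 Male 6-week-old C57BL/6J mice dosed orally as a suspension in 0.5% methylcellulose. Liver or eyelid was taken 6 or 24 h later and homogenized in 100 mM Tris-HCl pH 7.4 with 0.25 M sucrose. S9 was obtained at 10,000 × g, 4 °C. S9 was incubated with [14C]stearoyl-CoA, NADH, MgCl2 and cytochrome b5 at room temperature, 10 min for liver and 30 min for eyelid. Lipids were saponified and run on AgNO3 TLC to quantify stearate and oleate. Result is % of vehicle control.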

[3] = system: Mus musculus; assay: Ex vivo inhibition of SCD1 in C57BL/6J mouse eyelid assessed as residual activity at 1 mg/kg, po treated for 6 hrs followed by incubation with [14C]stearoyl-CoA substrate for 30 mins by TLC assay relative to control; type: organism-based; how it was run: as §2
[4] = system: Mus musculus; assay: Ex vivo inhibition of SCD1 in C57BL/6J mouse liver assessed as residual activity at 10 mg/kg, po treated for 24 hrs followed by incubation with [14C]stearoyl-CoA substrate for 10 mins by TLC assay relative to control; type: functional; how it was run: as §2
[5] = system: Mus musculus; assay: Ex vivo inhibition of SCD1 in C57BL/6J mouse eyelid assessed as residual activity at 100 mg/kg, po treated for 24 hrs followed by incubation with [14C]stearoyl-CoA substrate for 30 mins by TLC assay relative to control; type: organism-based; how it was run: as §2
[6] = molecular target: Acyl-CoA (8-3)-desaturase (Homo sapiens, UniProt O60427); assay: Inhibition of delta-5 fatty acid desaturase (unknown origin)
Acyl-CoA (8-3)-desaturase, sequence (O60427 whole entry): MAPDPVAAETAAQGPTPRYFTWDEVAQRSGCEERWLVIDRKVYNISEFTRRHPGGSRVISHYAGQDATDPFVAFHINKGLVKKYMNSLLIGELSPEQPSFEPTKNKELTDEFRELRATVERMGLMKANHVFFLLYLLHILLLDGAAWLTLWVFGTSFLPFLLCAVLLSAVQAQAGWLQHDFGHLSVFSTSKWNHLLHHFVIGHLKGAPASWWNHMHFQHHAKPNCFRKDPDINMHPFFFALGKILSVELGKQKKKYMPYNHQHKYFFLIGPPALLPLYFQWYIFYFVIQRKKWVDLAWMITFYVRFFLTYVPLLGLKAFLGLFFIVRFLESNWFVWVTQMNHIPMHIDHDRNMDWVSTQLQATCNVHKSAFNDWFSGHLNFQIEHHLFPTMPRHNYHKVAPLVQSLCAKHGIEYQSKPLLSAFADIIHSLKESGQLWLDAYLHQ

[7] = Inhibition of acetyl-CoA acetyltransferase (unknown origin); set-up: species or system Homo sapiens
[8] = molecular target: T2, Acyl-CoA desaturase 1 (Mus musculus, UniProt P13516); assay: Inhibition of mouse liver microsome SCD assessed as reduction in [3H]H2O production using stearoyl [9,10-3H]CoA as substrate in presence of NADH incubated for 30 mins by scintillation counting method; type: microsomes; how it was run: as §1
T2 sequence (P13516 whole entry): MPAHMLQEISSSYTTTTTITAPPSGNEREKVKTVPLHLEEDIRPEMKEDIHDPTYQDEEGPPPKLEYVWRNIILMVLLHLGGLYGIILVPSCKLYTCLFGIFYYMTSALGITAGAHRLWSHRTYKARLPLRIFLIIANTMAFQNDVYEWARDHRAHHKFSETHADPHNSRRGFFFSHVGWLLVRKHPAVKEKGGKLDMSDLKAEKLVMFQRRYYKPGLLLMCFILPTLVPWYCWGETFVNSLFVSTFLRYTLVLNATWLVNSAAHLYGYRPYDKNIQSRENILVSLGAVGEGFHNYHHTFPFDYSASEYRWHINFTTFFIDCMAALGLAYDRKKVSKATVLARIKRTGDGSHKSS

Structure (SMILES) | IC50 [1] | Activity [3] | Activity [2] | other results
O=C(O)CCCc1csc(NC(=O)c2ccc(CNc3ccccc3C(F)(F)F)cc2)n1 | 2700 nM |  |  | 
CCCc1ccccc1NCc1ccc(C(=O)Nc2nc(C)cs2)cc1 | 8.9 nM |  |  | 
Cc1csc(NC(=O)c2ccc(CNc3ccccc3C(=O)O)cc2)n1 | 3600 nM |  |  | 
O=C(O)Cc1csc(NC(=O)c2ccc(CNc3ccccc3-c3ccccc3)cc2)n1 | 8.7 nM | 187% | 74% | 
Cc1csc(NC(=O)c2ccc(CNc3cccc(Cl)c3)cc2)n1 | 18 nM |  |  | 
CCCCc1ccccc1NCc1ccc(C(=O)Nc2nc(CC(=O)O)cs2)cc1 | 5.5 nM | 74% | 76% | 
Cc1csc(NC(=O)c2ccc(CNc3ccccc3Cl)cc2)n1 | 9.2 nM |  |  | 
O=C(O)Cc1csc(NC(=O)c2ccc(CNc3ccccc3C(F)(F)F)s2)n1 | 9 nM | 124% | 51% | 
Cc1csc(NC(=O)c2ccc(CNc3ccccc3)cc2)n1 | 95 nM |  |  | 
Cc1csc(NC(=O)c2ccc(COc3ccccc3Cl)cc2)n1 | 150 nM |  |  | 
CC(C)CCc1ccccc1NCc1ccc(C(=O)Nc2nc(CC(=O)O)cs2)s1 | 6.7 nM | 160% | 19% | Activity [4]: 34%; Activity [5]: 84%
O=C(O)CCc1cnc(NC(=O)c2ccc(CNc3ccccc3C(F)(F)F)cc2)s1 | 570 nM |  |  | 
O=C(O)Cc1cnc(NC(=O)c2ccc(CNc3ccccc3C(F)(F)F)cc2)s1 | 58 nM |  |  | 
Cc1csc(NC(=O)c2ccc(CNc3ccc(Cl)cc3)cc2)n1 | 760 nM |  |  | 
CC(C)CCc1ccccc1NCc1ccc(C(=O)Nc2nc(CCO)cs2)cc1 | 5.3 nM | 63% | 26% | 
O=C(O)Cc1csc(NC(=O)c2ccc(CNc3ccccc3Cc3ccccc3)s2)n1 | 7.5 nM | 128% | 22% | Activity [4]: 20%; Activity [5]: 76%
O=C(O)Cc1csc(NC(=O)c2ccc(CNc3ccccc3Cc3ccccc3)cc2)n1 | 5.5 nM | 76% | 18% | Activity [4]: 53%; Activity [5]: 100%

Structure (SMILES) | IC50 [1] | Activity [3] | Activity [2] | other results
Cc1ccccc1NCc1ccc(C(=O)Nc2nc(CC(=O)O)cs2)cc1 | 14 nM |  |  | 
Cc1csc(NC(=O)N2CCC(CNc3ccccc3C(F)(F)F)CC2)n1 | 30 nM |  |  | 
O=C(O)Cc1csc(NC(=O)c2ccc(CNc3ccccc3Cl)cc2)n1 | 13 nM | 132% | 72% | 
Cc1ccccc1NCc1ccc(C(=O)Nc2nc(C(=O)O)cs2)cc1 | > 10000 nM |  |  | 
Cc1csc(NC(=O)c2ccc(CNc3ccccc3C)cn2)n1 | 46 nM |  |  | 
Cc1csc(NC(=O)c2ccc(CNc3ccccc3C(F)(F)F)s2)n1 | 9.7 nM |  |  | 
O=C(Nc1ncc(C(=O)O)s1)c1ccc(CNc2ccccc2C(F)(F)F)cc1 | 8.1 nM |  |  | 
O=C(Nc1nc(CO)cs1)c1ccc(CNc2ccccc2C(F)(F)F)s1 | 5.1 nM | 33% | 9% | 
CCCCCCCCc1ccccc1NCc1ccc(C(=O)Nc2nc(CC(=O)O)cs2)s1 | 17 nM | 77% | 7% | Activity [4]: 11%; Activity [5]: 8%
O=C(Nc1ncc(CCCO)s1)c1ccc(CNc2ccccc2C(F)(F)F)cc1 | 260 nM |  |  | 
O=C(Nc1nc(CCCO)c(CCO)s1)c1ccc(CNc2ccccc2C(F)(F)F)cc1 | 31 nM |  |  | 
O=C(Nc1nc(CCO)cs1)c1ccc(CNc2ccccc2Cl)cc1 | 6.4 nM | 74% | 29% | Activity [4]: 66%; Activity [5]: 35%
O=C(Nc1ccncc1)c1ccc(COc2ccccc2Cl)cc1 | 1400 nM |  |  | IC50 [6]: > 30000 nM; IC50 [7]: > 30000 nM; IC50 [8]: 510 nM
O=C(O)CCc1csc(NC(=O)c2ccc(CNc3ccccc3C(F)(F)F)cc2)n1 | 6.3 nM |  |  | 
O=C(Nc1nc(CCCO)cs1)c1ccc(CNc2ccccc2C(F)(F)F)cc1 | 5.2 nM | 75% | 64% | 
Cc1csc(NC(=O)c2ccc(CNc3ccccc3C)nc2)n1 | 310 nM |  |  | 
O=C(Nc1nc(CO)c(C(=O)O)s1)c1ccc(CNc2ccccc2C(F)(F)F)cc1 | 22 nM |  |  | 

The next lines start with results.

IC50 [1] | Activity [3] | Structure (SMILES) | Activity [2] | other results
5.1 nM | 107% | O=C(O)Cc1csc(NC(=O)c2ccc(CNc3ccccc3C(F)(F)F)cc2)n1 | 98% | 
3.8 nM |  | O=C(Nc1ncc(CCO)s1)c1ccc(CNc2ccccc2C(F)(F)F)cc1 |  | 
2.8 nM |  | O=C(Nc1ncc(CO)s1)c1ccc(CNc2ccccc2C(F)(F)F)cc1 |  | 
4.2 nM | 136% | O=C(Nc1nc(CCO)cs1)c1ccc(CNc2ccccc2C(F)(F)F)cc1 | 33% | 
3.9 nM | 171% | O=C(Nc1nc(CCO)cs1)c1ccc(CNc2ccccc2C(F)(F)F)s1 | 10% | Activity [4]: 27%; Activity [5]: 8%
4.5 nM | 104% | CCCCCCc1ccccc1NCc1ccc(C(=O)Nc2nc(CCO)cs2)s1 | 12% | Activity [4]: 12%; Activity [5]: 4%
4.3 nM | 37% | O=C(Nc1nc(CO)cs1)c1ccc(CNc2ccccc2Cl)cc1 | 12% | 
4.8 nM | 68% | CC(C)CCc1ccccc1NCc1ccc(C(=O)Nc2nc(CC(=O)O)cs2)cc1 | 19% | 
4.8 nM | 88% | CCCCCCc1ccccc1NCc1ccc(C(=O)Nc2nc(CC(=O)O)cs2)s1 | 12% | Activity [4]: 13%; Activity [5]: 52%
3 nM | 119% | CCCCCCc1ccccc1NCc1ccc(C(=O)Nc2nc(CC(=O)O)cs2)cc1 | 31% | 
4.5 nM | 127% | CCCCCCCCc1ccccc1NCc1ccc(C(=O)Nc2nc(CC(=O)O)cs2)cc1 | 15% | Activity [4]: 74%; Activity [5]: 71%
3.2 nM | 29% | CCCCc1ccccc1NCc1ccc(C(=O)Nc2nc(CO)cs2)cc1 | 10% | 
4.1 nM |  | Cc1csc(NC(=O)c2ccc(CNc3ccccc3C(F)(F)F)cc2)n1 |  | 
3.8 nM | 73% | O=C(Nc1nc(CO)cs1)c1ccc(CNc2ccccc2C(F)(F)F)cc1 | 20% | Activity [4]: 53%; Activity [5]: 0%
3 nM | 94% | CCCCc1ccccc1NCc1ccc(C(=O)Nc2nc(CCO)cs2)cc1 | 61% | 
